From publication PMC10868446 (Pharmaceutical Biology, 2024)

Legend:
[1] = system: CYP450 isoforms (1A2, 2A6, 2C8, 2C9, 2C19, 2D6, 2E1, 3A4); assay: Cocktail assay of CYP450 isoform activity in pooled human liver microsomes; type: in vitro ADME; settings: pooled HLMs, 100 μM physcion
Method in brief: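 Single-concentration screen in pooled human liver microsomes with the test compound at 100 μM, a blank negative control and typical isoform inhibitors as positive controls. Incubation was in 100 mM potassium phosphate, pH 7.4, with an NADPH-generating system after 3 min pre-incubation. Reactions were stopped with acetonitrile (trichloroacetic acid for CYP2A6), and probe metabolites were quantified by HPLC. Triplicate; one-way ANOVA against the negative control.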

[2] = molecular target: CYP3A4 (Homo sapiens, UniProt P08684); assay: Time-dependent inhibition of CYP3A4 in HLMs; type: in vitro ADME
[3] = after rhubarb extract administration; ref Ding et al. [2003]; Xun et al. [2019]; cited from earlier work
[4] = molecular target: CYP2C9 (Homo sapiens, UniProt P11712); assay: Time-dependent inhibition of CYP2C9 in HLMs; type: in vitro ADME; settings: HLMs pre-incubated with physcion 30 min; incubation 5, 10, 15 and 30 min
Method in brief: (§1)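 Two-step format: microsomes were pre-incubated with the test compound for 30 min. A 20 μL aliquot was transferred to a second tube with substrate near Km and started with the NADPH-generating system. Incubations ran 5, 10, 15 and 30 min, were stopped with acetonitrile and centrifuged, and residual activity was measured by HPLC. Triplicate.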

[5] = rats; after administration of Semen Cassiae extract; ref Yang et al. [2015]; cited from earlier work
[6] = molecular target: CYP2D6 (Homo sapiens, UniProt P10635); assay: Time-dependent inhibition of CYP2D6 in HLMs; type: in vitro ADME; settings: HLMs pre-incubated with physcion 30 min; incubation 5, 10, 15 and 30 min
Method in brief: as §1

CYP3A4, sequence (P08684 whole entry): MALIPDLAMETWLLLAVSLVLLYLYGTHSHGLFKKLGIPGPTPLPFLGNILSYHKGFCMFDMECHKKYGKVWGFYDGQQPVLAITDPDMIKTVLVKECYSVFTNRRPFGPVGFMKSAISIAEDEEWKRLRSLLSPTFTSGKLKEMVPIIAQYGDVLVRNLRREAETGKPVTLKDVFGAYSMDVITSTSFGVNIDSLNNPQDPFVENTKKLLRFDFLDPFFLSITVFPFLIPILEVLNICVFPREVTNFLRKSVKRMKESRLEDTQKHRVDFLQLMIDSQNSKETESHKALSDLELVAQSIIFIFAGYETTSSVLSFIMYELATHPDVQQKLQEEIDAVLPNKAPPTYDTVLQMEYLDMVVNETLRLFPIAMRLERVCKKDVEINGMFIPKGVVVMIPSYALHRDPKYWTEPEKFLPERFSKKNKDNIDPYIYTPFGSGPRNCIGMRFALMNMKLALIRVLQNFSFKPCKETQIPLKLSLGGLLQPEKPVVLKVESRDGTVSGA
CYP2D6, sequence (P10635 whole entry): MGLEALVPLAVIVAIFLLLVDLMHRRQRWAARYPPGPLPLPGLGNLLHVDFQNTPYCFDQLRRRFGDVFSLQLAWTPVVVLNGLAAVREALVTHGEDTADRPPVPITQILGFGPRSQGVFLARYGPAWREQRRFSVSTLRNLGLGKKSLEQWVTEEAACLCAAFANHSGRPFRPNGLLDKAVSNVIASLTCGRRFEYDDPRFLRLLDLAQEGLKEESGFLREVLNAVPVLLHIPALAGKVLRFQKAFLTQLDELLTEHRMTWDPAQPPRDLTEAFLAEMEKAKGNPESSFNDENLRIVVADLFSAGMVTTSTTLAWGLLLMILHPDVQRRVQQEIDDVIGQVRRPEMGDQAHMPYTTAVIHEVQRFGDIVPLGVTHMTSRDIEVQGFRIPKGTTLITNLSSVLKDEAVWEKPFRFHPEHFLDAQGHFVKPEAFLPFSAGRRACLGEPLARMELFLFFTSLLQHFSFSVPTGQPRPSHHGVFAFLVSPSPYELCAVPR
CYP2C9, sequence (P11712 whole entry): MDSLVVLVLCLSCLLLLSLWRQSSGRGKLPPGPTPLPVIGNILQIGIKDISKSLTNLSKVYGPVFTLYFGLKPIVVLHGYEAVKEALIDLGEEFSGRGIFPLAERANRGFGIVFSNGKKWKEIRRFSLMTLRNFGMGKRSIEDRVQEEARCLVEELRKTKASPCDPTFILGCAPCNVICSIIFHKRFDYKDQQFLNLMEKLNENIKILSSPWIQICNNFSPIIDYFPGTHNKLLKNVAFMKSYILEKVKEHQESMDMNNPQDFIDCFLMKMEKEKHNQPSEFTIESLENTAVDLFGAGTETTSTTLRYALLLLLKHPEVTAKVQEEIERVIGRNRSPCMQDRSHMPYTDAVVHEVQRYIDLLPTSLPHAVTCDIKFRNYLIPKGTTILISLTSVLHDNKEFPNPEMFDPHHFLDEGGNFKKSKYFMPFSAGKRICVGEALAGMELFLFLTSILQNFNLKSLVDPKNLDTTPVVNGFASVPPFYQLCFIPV

## COc1cc(O)c2c(c1)C(=O)c1cc(C)cc(O)c1C2=O [physcion, Physcion]
[1]
  Inhibitory effect relative to the positive inhibitors of CYP2C9, 2D6 and 3A4: weaker than the positive inhibitors
[1]; compared with negative control
  Effect on activity of the major CYP450 isoforms: Only the activity of CYP2C9, 2D6 and 3A4 was inhibited
[2]; 0–50 μM physcion, substrate approx. 4-fold Km, 0–30 min
  KI (time-dependent inhibition of CYP3A4): 3.10 µM⁻¹
[2]; HLMs pre-incubated with physcion 30 min, incubation 5, 10, 15 and 30 min
  Time dependence of CYP3A4 inhibition: time-dependent
[3]
  Maximum concentration of physcion: 0.032 µg/mL
  Time at which the maximum concentration was reached: 2 h
[4]
  Time dependence of CYP2C9 inhibition: not influenced
[5]
  Maximum plasma concentration: 461.85 ± 266.77 ng/mL
  Time of maximum plasma concentration: 0.167 ± 0.002 h
[6]
  Time dependence of CYP2D6 inhibition: not influenced
